The test system of data set [1] is Rattus norvegicus. Kind of data set: Antiulcer activity in rat at the dose of 20 mg/kg administered intraperitoneally. The format is functional. Particulars: ip, route intraperitoneal. Summed up: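 Pyloric ligation was done under ether on Wistar-King rats (200-250 g, 10 per group) fasted 24 h. Drug was suspended at 10 mg/mL in 0.9% saline with a trace of Tween 80 and given ip at 20 mg/kg; controls received saline. Forestomach ulcers were scored macroscopically 18 h later as an ulcer index. Percent inhibition was taken versus the mean control index; error <±10%.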

A short description of data set [2]: Partition coefficient (logP). The format is physicochemical. The settings on record: octanol/water.

In the case of `Nc1nc(N)nc(-c2cc(Br)ccc2Br)n1`, 20 mg/kg produced 43% inhibition in vivo in data set [1]. Also, the logP (in general, a log measure of how a compound divides between an organic and an aqueous phase) in data set [2] is 2.09.
As for `Nc1nc(N)nc(-c2cccc(Br)c2)n1`, the inhibition in vivo – broadly, the change of the read-out against control, counted positive when it falls – at 20 mg/kg in data set [1] worked out at 96%. Also, the logP in data set [2] was 2.44.
The corresponding values for `COc1ccc(Br)cc1-c1nc(N)nc(N)n1` are 49% and 1.53.
Take `Nc1nc(N)nc(-c2cc(Cl)ccc2Cl)n1` [IRSOGLADINE]: in data set [1], the inhibition in vivo at 20 mg/kg was found to be 100%. The molecule also registered a logP in data set [2] of 1.97.
The molecule `Nc1nc(N)nc(-c2ccc([N+](=O)[O-])cc2)n1` returned an inhibition in vivo at 20 mg/kg in data set [1] of 41%. The molecule further showed a logP in data set [2] of 1.6.

The values are drawn from ChEMBL document CHEMBL1121426, “Structure-activity study of antiulcerous and antiinflammatory drugs by discriminant analysis” (J Med Chem, 1980).
